{"source": "ChEMBL document CHEMBL4342471", "about": "“Discovery of Thieno[2,3-d]pyrimidine-Based Hydroxamic Acid Derivatives as Bromodomain-Containing Protein 4/Histone Deacetylase Dual Inhibitors Induce Autophagic Cell Death in Colorectal Carcinoma Cells” (J Med Chem, 2020)", "key": {"[1]": {"assay": "Toxicity in BALB/cAnNCrl mouse xenografted with human HCT116 cells assessed as effect on body weight at 15 to 30 mg/kg, po administered on day 1 to day 19 […]", "type": "organism-based", "details": "in vivo", "outline": "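HCT-116 xenograft mice dosed orally at 15 or 30 mg/kg for 19 days, saline as vehicle control; body weights tracked, and main organs sectioned and H&E-stained at study end.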"}, "HCT-116 [2]": {"test_system": "HCT-116", "assay": "Cytotoxicity against human HCT116 cells assessed as reduction in cell viability at 0.5 uM incubated for 24 to 48 hrs in presence of 500 uM type 3 PI3K inhibitor, 3-MA by MTT assay", "type": "functional, cell-based", "outline": "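HCT-116 viability was read by MTT after treatment with 0.5 μM compound, with or without the autophagy inhibitor 3-MA at 500 μM.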"}, "NCM460": {"test_system": "NCM460", "assay": "Cytotoxicity against human NCM460 cells", "type": "cell-based", "outline": "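Antiproliferative IC50 values were measured by MTT assay across a panel of colorectal carcinoma cell lines and normal colorectal epithelial cells.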"}, "Histone deacetylase 3": {"biological_target": "Histone deacetylase 3 (Homo sapiens, UniProt O15379)", "sequence (O15379 whole entry, the tested form may be a part)": "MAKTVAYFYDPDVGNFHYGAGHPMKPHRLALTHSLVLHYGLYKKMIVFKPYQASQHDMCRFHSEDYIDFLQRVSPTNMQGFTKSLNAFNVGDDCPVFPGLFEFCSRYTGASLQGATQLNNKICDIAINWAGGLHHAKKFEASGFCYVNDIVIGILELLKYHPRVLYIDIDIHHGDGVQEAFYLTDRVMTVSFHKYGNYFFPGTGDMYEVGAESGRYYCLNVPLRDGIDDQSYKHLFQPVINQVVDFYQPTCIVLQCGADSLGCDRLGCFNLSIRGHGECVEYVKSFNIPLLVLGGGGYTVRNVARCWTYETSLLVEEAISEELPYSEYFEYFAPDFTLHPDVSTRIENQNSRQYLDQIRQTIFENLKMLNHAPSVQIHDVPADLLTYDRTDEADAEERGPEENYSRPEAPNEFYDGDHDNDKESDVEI", "assay": "Inhibition of HDAC3 (unknown origin) using biotinylated histone H3 KAc peptide (1 to 21 residues) as substrate by HTRF assay"}, "HCT-116 [3]": {"test_system": "HCT-116", "assay": "Induction of apoptosis in human HCT116 cells assessed as late apoptotic cells at 0.5 uM by Annexin-V FITC/propidium iodide staining-based flow cytometry (reference value: 3.51 %)", "type": "functional"}, "Histone deacetylase 11": {"biological_target": "Histone deacetylase 11 (Homo sapiens, UniProt Q96DB2)", "sequence (Q96DB2 whole entry, the tested form may be a part)": "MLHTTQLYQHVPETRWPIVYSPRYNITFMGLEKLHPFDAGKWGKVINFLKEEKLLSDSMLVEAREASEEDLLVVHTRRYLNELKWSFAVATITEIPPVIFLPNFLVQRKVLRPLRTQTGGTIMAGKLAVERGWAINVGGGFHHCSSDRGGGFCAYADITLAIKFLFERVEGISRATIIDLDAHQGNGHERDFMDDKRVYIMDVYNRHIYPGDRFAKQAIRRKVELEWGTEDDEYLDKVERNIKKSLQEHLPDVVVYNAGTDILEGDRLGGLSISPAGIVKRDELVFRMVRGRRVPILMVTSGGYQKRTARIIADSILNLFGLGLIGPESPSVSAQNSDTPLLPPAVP", "assay": "Inhibition of HDAC11 (unknown origin) using biotinylated histone H3 KAc peptide (1 to 21 residues) as substrate by HTRF assay"}, "Mus musculus [4]": {"test_system": "Mus musculus", "assay": "In vivo inhibition of BRD4 in BALB/cAnNCrl mouse xenografted with human HCT116 cells assessed as decrease in c-Myc expression in tumor tissue at 15 to 30 mg/kg, po administered on day 1 to day 19 measured on day 19 by immunohistochemical analysis", "type": "functional, organism-based", "outline": "(§1)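 HCT-116 xenograft mice were dosed orally at 15 or 30 mg/kg, or 30 mg/kg for reference agents, for 19 days, with vehicle or saline controls. Tumor sections were stained for Ki-67, c-Myc, Ac-H3, BRD4, LC3-II, LIFR and p-STAT3 by immunohistochemistry, and TUNEL staining was used as the apoptosis marker.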"}, "Mus musculus [5]": {"test_system": "Mus musculus", "assay": "Induction of autophagy in BALB/cAnNCrl mouse xenografted with human HCT116 cells assessed as increase in LC3-II level in tumor tissue at 15 to 30 mg/kg, po administered on day 1 to day 19 measured on day 19 by immunohistochemical analysis", "type": "functional, organism-based", "outline": "as §1"}, "[6]": {"assay": "AUC (0 to infinity) in Sprague-Dawley rat at 30 mg/kg, po measured up to 1440 mins by UPLC-QTOF/MS analysis", "type": "ADME, organism-based", "set-up": "dose 30 mg/kg, route oral, time infinity", "details": "in vivo"}, "HCT-116 [7]": {"test_system": "HCT-116", "assay": "Induction of apoptotic cell death in human HCT116 cells assessed as change in nuclear morphology at 0.2 to 0.5 uM after 12 hrs by Hoechst 33258 staining based fluorescence microscopy analysis", "type": "functional", "outline": "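Nuclear morphology was examined by Hoechst 33258 staining in HCT-116 cells after treatment at 0.2 or 0.5 μM.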"}, "[8]": {"biological_target": "T1, Bromodomain-containing protein 4 (Homo sapiens, UniProt O60885)", "assay": "Inhibition of BRD4 in human HCT116 cells transfected with ATG5 siRNA assessed as induction of autophagy by measuring p62 degradation at 0.5 uM by Western blot analysis", "type": "cell-based", "outline": "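HCT-116 cells first transfected with ATG5 siRNA or scramble siRNA; after silencing, exposed to 0.5 µM test agent or normal saline, then ATG5, AMPKα, p-AMPKα, p62 and LC3 protein assessed by western blot.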"}, "[9]": {"biological_target": "T1, Bromodomain-containing protein 4", "assay": "Inhibition of human recombinant His-tagged BRD4 BD2 domain using H-SGRGK(Ac)GGK(Ac)GLGK-(Ac)GGAK(Ac)RHRK(Biotin)-OH as substrate preincubated with enzyme for 30 mins followed by substrate addition measured after 30 mins by AlphaScreen assay"}, "Homo sapiens [10]": {"organism": "Homo sapiens", "assay": "Inhibition of BRD4/HDAC in human HCT116 cells assessed as inhibition of IL6-JAK-STAT3 signaling pathway by measuring decrease in LIFR expression at 0.5 uM after 24 hrs by Western blot analysis", "type": "cell-based", "outline": "(§2)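 HCT-116 cells treated 24 h with 0.5 µM, 5.0 µM or 10 µM test agent depending on compound; OSMR, LIFR and downstream pathway proteins detected by western blot.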"}, "Homo sapiens [11]": {"organism": "Homo sapiens", "assay": "Inhibition of BRD4/HDAC in human HCT116 cells assessed as inhibition of IL6-JAK-STAT3 signaling pathway by measuring decrease in STAT3 phosphorylation at 0.5 uM after 24 hrs by Western blot analysis", "type": "cell-based", "outline": "as §2"}, "[12]": {"biological_target": "T1, Bromodomain-containing protein 4", "assay": "Inhibition of BRD4 in human HCT116 cells assessed as induction of autophagic vacuole formation in cytoplasm at 0.5 uM measured after 24 hrs by transmitted electron microscopy", "type": "cell-based", "outline": "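HCT-116 cells were incubated with 0.5 μM compound for 24 hours, fixed, and imaged by transmission electron microscopy for cytoplasmic autophagic vacuoles.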"}, "HCT-116 [13]": {"test_system": "HCT-116", "assay": "Induction of apoptotic cell death in human HCT116 cells by Annexin-V FITC/propidium iodide staining-based flow cytometry", "type": "functional"}, "HCT-116 [14]": {"test_system": "HCT-116", "assay": "Induction of apoptosis in human HCT116 cells assessed as early apoptotic cells at 0.2 uM by Annexin-V FITC/propidium iodide staining-based flow cytometry (reference value: 2.8 %)", "type": "functional"}, "HCT-116 [15]": {"test_system": "HCT-116", "assay": "Antitumor activity against human HCT116 cells xenografted in BALB/cAnNCrl mouse assessed as average tumor growth inhibition at 15 to 30 mg/kg, po administered on day 1 to day 19 relative to control", "type": "functional", "outline": "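HCT-116 xenografts in mice were given the test agent orally at 15 or 30 mg/kg, with a saline control group, over 19 days. Tumor volume was followed during treatment and tumors were weighed at the end. Body weight was monitored. Inhibition is expressed as treatment-to-control (T/C) ratio.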"}, "[16]": {"biological_target": "T1, Bromodomain-containing protein 4", "assay": "Inhibition of BRD4 in human HCT116 cells assessed as induction of autophagy by measuring upregulation of beclin1 expression at 0.2 to 0.5 uM measured after 24 hrs by Western blot analysis", "type": "cell-based"}}, "note": "pIC50: −log10 of the molar value. The source made the active and inactive calls. No cut-off for these calls is given here.", "data": [{"smiles": "Cc1cc(-c2nc3sc4c(c3c(=O)[nH]2)CCN(C)C4)cc(C)c1OCCCCCC(=O)NO", "values": [{"measurement": "Activity", "setting": "[1]", "value": "Non-Toxic"}, {"measurement": "Activity", "setting": "HCT-116 [2]", "value": "inactive"}, {"measurement": "Activity", "setting": "NCM460", "value": "Non-Toxic"}, {"measurement": "pIC50", "setting": "Histone deacetylase 3", "value": 7.12}, {"measurement": "Activity", "setting": "HCT-116 [3]", "value": 35.8, "unit": "%"}, {"measurement": "pIC50", "setting": "Histone deacetylase 11", "value": "< 5.00"}, {"measurement": "inhibition", "setting": "Mus musculus [4]", "value": "Active"}, {"measurement": "Activity", "setting": "Mus musculus [5]", "value": "Active"}, {"measurement": "AUC(0-inf)", "setting": "[6]", "value": 63300, "unit": "ng·h/mL"}, {"measurement": "Activity", "setting": "HCT-116 [7]", "value": "Active"}, {"measurement": "inhibition", "setting": "[8]", "value": "inactive"}, {"measurement": "pIC50", "setting": "[9]", "value": 5.69}, {"measurement": "inhibition", "setting": "Homo sapiens [10]", "value": "Active"}, {"measurement": "inhibition", "setting": "Homo sapiens [11]", "value": "Active"}, {"measurement": "inhibition", "setting": "[12]", "value": "Active"}, {"measurement": "Activity", "setting": "HCT-116 [13]", "value": "Dose-dependent effect"}, {"measurement": "Activity", "setting": "HCT-116 [14]", "value": 8.2, "unit": "%"}, {"measurement": "growth inhibition (GI)", "setting": "HCT-116 [15]", "value": 68.8, "unit": "%"}, {"measurement": "inhibition", "setting": "[16]", "value": "Active"}]}]}
